The text below walks through data of ChEMBL document CHEMBL1127630, “New dual inhibitors of neutral endopeptidase and angiotensin-converting enzyme: rational design, bioavailability, and pharmacological responses in experimental hypertension” (J Med Chem, 1994).

Assay [1] concerns the target T1, Angiotensin-converting enzyme (Mus musculus) (UniProt P09470).
T1 sequence (whole entry): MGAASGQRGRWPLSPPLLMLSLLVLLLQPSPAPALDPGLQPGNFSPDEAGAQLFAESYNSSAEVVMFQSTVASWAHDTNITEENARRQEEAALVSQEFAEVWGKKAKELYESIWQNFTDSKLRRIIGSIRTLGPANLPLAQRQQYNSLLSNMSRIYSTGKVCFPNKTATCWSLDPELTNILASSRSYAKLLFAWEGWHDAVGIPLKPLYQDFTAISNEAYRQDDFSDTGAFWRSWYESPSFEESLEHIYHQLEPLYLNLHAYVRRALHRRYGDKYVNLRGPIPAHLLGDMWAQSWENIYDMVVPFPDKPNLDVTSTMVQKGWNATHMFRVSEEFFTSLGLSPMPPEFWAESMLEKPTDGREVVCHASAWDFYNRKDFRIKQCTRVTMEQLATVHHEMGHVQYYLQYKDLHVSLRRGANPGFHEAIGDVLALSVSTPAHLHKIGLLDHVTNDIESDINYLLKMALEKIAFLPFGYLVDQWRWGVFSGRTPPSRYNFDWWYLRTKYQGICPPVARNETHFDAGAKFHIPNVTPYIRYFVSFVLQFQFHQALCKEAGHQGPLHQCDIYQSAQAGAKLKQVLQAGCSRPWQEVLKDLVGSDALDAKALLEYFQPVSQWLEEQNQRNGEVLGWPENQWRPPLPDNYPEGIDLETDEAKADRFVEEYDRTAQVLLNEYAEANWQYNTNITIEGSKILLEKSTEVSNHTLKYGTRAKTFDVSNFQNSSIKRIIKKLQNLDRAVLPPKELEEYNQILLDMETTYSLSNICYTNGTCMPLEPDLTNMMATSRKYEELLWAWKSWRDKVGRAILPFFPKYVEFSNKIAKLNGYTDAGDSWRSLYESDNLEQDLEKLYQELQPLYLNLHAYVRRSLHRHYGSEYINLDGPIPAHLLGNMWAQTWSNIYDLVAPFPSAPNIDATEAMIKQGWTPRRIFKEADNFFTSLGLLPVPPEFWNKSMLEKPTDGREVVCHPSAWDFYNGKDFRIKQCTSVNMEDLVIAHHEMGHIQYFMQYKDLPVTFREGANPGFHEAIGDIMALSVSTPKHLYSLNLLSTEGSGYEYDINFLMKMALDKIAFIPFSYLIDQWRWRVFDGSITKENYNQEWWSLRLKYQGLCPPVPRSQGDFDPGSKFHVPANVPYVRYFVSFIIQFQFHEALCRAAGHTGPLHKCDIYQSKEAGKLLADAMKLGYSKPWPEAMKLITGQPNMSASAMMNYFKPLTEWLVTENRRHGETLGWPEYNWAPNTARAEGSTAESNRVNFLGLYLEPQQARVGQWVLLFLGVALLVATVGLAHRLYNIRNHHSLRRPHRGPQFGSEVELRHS
The experiment in a line: In vivo inhibition of lung ACE was observed at 120 min after oral administration of the compound. It is filed as functional, organism-based. Further details: concentration or dose not given beside the values.

Assay [2] deals with T1, Angiotensin-converting enzyme (Mus musculus). Put plainly: In vivo inhibition of lung ACE was observed at 240 min after oral administration of the compound. The assay is classed as functional, organism-based. Further details: concentration or dose not given beside the values.
Assay [3] has as its target T2, Neprilysin (Mus musculus) (UniProt Q61391).
T2 sequence (whole entry): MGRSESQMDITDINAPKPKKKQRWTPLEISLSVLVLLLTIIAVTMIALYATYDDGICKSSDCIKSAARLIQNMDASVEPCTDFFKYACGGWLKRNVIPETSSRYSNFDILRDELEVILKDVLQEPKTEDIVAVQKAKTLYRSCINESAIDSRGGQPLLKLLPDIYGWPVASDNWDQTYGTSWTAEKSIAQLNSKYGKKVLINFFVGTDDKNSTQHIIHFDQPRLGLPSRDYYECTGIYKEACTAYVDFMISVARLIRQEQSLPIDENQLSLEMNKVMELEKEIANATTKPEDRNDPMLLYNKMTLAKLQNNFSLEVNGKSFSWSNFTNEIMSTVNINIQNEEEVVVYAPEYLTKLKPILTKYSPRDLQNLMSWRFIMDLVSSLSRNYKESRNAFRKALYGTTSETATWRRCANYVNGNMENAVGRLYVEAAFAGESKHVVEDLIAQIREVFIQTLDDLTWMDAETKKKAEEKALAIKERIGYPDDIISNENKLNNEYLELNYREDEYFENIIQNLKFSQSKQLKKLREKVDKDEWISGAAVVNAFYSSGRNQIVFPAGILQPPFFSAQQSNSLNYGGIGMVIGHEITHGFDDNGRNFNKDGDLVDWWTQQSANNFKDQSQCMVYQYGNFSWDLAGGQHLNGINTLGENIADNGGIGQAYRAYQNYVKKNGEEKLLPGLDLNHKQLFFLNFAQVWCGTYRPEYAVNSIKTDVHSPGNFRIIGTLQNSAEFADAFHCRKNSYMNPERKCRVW
The experiment in a line: Inhibition of Neutral Endopeptidase activity was measured by using the displacement of [3H]HACBOGly from mouse kidney after 8 hr oral administration. Further details: scale not given: the % may be the effect or the level left. The essentials:
(§1)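 Mice dosed orally at 2.6 X 10-6 mol/kg in 10% ethanol/10% cremophor/80% water. [3H]HACBOGly (1 uCi) injected iv at intervals after dosing. Kidneys taken 15 min later, homogenized in 50 mM Tris-HCl pH 7.4 at 4 °C and filtered, radioactivity counted. Inhibition expressed as percent displacement versus control. Nonspecific binding defined with coinjected retrothiorphan (10.000 eq).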
For orientation: In a radioligand displacement assay an active substance lowers the binding of a labelled ligand.

For assay [4], the target named is T2, Neprilysin (Mus musculus). The experiment in a line: Inhibition of Neutral Endopeptidase activity was measured by using the displacement of [3H]HACBOGly from mouse kidney after 16h oral administration. Further details: scale not given: the % may be the effect or the level left. The essentials: as §1
For assay [5], the target named is T1, Angiotensin-converting enzyme (Mus musculus). The experiment in a line: In vivo inhibition of lung ACE was observed at 30 min after oral administration of the compound. The assay is classed as organism-based. Further details: concentration or dose not given beside the values.
In assay [6] the target is T2, Neprilysin (Mus musculus). The experiment in a line: Inhibition of Neutral Endopeptidase activity was measured by using the displacement of [3H]HACBOGly from mouse kidney after 4 hr oral administration. Further details: scale not given: the % may be the effect or the level left. In a few lines:
as §1

Assay [7] has as its target T2, Neprilysin (Mus musculus). The experiment in a line: Inhibition of Neutral Endopeptidase activity was measured by using the displacement of [3H]HACBOGly from mouse kidney after 1 hour oral administration. Further details: scale not given: the % may be the effect or the level left. In a few lines: as §1
Assay [8] deals with T2, Neprilysin (Mus musculus). Put plainly: Inhibition of Neutral Endopeptidase activity was measured by using the displacement of [3H]HACBOGly from mouse kidney after 2 hr oral administration. Further details: scale not given: the % may be the effect or the level left. In a few lines: as §1
Assay [9] relates to Mus musculus. Put plainly: In vivo inhibition of lung ACE was observed at 60 min after oral administration. The assay is classed as functional. Further details: concentration or dose not given beside the values.
Assay [10] has as its target T1, Angiotensin-converting enzyme (Mus musculus). Put plainly: (§2) In vivo inhibition of lung Angiotensin I converting enzyme in mouse at a dose of 2.6*10e-5 mol/kg after 60 min oral administration. The assay is classed as organism-based. The essentials: (§3)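 Prescreen in mice: single oral dose of 2.6 X 10-5 mol/kg of prodrug (thioacetyl and benzyl ester protected, tested as stereoisomer mixtures). Inhibition of binding of a tritiated ACE probe to lung measured 20 and 60 min after dosing. Mean ± SEM of three experiments, three mice each.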

Assay [11] shares this target. The experiment in a line: Inhibition of lung Angiotensin Converting Enzyme (ACE) in mouse at a dose of 2.6*10e-5 mol/kg after 20 min oral administration. In a few lines:
as §3

Assay [12] addresses T2, Neprilysin (Mus musculus). The experiment in a line: Inhibition of Neutral Endopeptidase activity was measured by using the displacement of [3H]-HACBOGly from mouse kidney after 1 hr oral administration. Further details: scale not given: the % may be the effect or the level left. The essentials: as §1
Assay [13] deals with T1, Angiotensin-converting enzyme (Mus musculus). Put plainly: In vivo inhibition of lung Angiotensin Converting Enzyme (ACE) in mouse at a dose of 2.6*10e-5 mol/kg after 60 min oral administration. The assay is classed as functional, organism-based. In a few lines: as §3
Assay [14] deals with Mus musculus. The description is as §2. It is filed as functional. The essentials: as §3
For assay [15], the system named is Mus musculus. The experiment in a line: Time course of the in vivo inhibition (percent of control) of lung ACE was observed at 30 min after oral administration of the compound. Further details: scale not given: the % may be the effect or the level left. It is filed as functional.

As to `C[C@H](NC(=O)[C@@H](CSC(=O)C12CC3CC(CC(C3)C1)C2)[C@@H](C)c1ccccc1)C(=O)O`, the Control in assay [1] stood at 42%; in assay [2], 37%; in assay [3], 94%; in assay [4], 10%; in assay [5], 72%; in assay [6], 100%. In addition, the figures for the Control (in [7]; in [8]; in the assay with Mus musculus [9]) were 100%, 100% and 54%, respectively.

What is called inhibition is how much of the control response was suppressed. As to `CC(=O)SCC(C(=O)NCC(=O)OCc1ccccc1)C(C)c1ccccc1` (stereo not drawn), the inhibition in [10] came to 43%; in assay [11], 36%.

In the case of `CC(c1ccccc1)C(CSC(=O)c1ccccc1)C(=O)N[C@@H](C)C(=O)O` (stereo partly drawn), the Control came out at 44% in assay [1]; 32% in [2]; 93% in assay [3]; 100% in assay [12]; 12% in [4]; 75% in [5]. The Control is 100% in assay [6], 100% in assay [8] and 66% with Mus musculus [9].

In the case of `CC(c1ccccc1)C(CSC(=O)C12CC3CC(CC(C3)C1)C2)C(=O)N[C@@H](C)C(=O)O` (stereo partly drawn), the Control in [1] came to 36%; in assay [2], 35%; in assay [5], 40%; with Mus musculus [9], 39%.

`CC(=O)SCC(C(=O)N[C@@H](C)C(=O)O)C(C)c1ccccc1` (stereo partly drawn): the Control was determined as 18% in assay [1], 16% in assay [2], 31% in assay [5] and 29% with Mus musculus [9].

Turning to `CC(c1ccccc1)C(CSC(=O)C12CC3CC(CC(C3)C1)C2)C(=O)N[C@@H](C)C(=O)OCc1ccccc1` (stereo partly drawn), the Control is 42% in assay [1], 16% in assay [2], 41% in [5] and 34% with Mus musculus [9].

`CCC[C@H](NC(=O)C(CSC(=O)c1ccccc1)C(C)c1ccccc1)C(=O)O` (stereo partly drawn): the Control in [1] came to 49%; in assay [2], 41%; in assay [12], 70%; in assay [5], 69%; in assay [6] it was 46%; in assay [8], 55%. The same compound had a Control with Mus musculus [9] of 52%.

As for `CC[C@H](NC(=O)C(CSC(=O)c1ccccc1)C(C)c1ccccc1)C(=O)O` (stereo partly drawn), the Control in assay [1] came out at 39%; in [2], 30%; in assay [12] it was 100%; in assay [5] it was 73%; in [6], 73%; in [8], 97%. In the assay with Mus musculus [9], this compound showed a Control of 57%.

As for `CC(=O)SCC(C(=O)N[C@@H](C)C(=O)OCc1ccccc1)C(C)c1ccc(F)c(F)c1` (stereo partly drawn), the inhibition in assay [13] is 22%; in assay [11], 35%.

For the compound `CC(=O)Oc1ccc(C[C@H](NC(=O)C(CSC(C)=O)C(C)c2ccc(F)cc2)C(=O)OCc2ccccc2)cc1` (stereo partly drawn), the results for the inhibition in assay [13] and in assay [11] were 11% and 36%, respectively.

In general, Inhibition refers to the relative decrease from the control value, in per cent. As for `CC(=O)SCC(C(=O)N[C@@H](C)C(=O)OCc1ccccc1)C(C)c1ccccc1` (stereo partly drawn), the Control in assay [1] is 21%; in assay [2], 2%; in the assay on Mus musculus [15], 41%; in the assay with Mus musculus [9], 46%. This compound also had an Inhibition in the assay with Mus musculus [14] of 44%. The compound further returned an inhibition in assay [11] of 54%.

For `CC(=O)Oc1ccc(C[C@H](NC(=O)C(CSC(C)=O)C(C)c2ccc(F)c(F)c2)C(=O)OCc2ccccc2)cc1` (stereo partly drawn), the inhibition in assay [13] turned out to be 19%; in assay [11], 24%.
